{"data": "Assay results of several laboratories", "target": "cAMP-dependent protein kinase catalytic subunit PRKX (PRKX, Homo sapiens, UniProt P51817)", "Residues used in one study (P51817 1-358)": "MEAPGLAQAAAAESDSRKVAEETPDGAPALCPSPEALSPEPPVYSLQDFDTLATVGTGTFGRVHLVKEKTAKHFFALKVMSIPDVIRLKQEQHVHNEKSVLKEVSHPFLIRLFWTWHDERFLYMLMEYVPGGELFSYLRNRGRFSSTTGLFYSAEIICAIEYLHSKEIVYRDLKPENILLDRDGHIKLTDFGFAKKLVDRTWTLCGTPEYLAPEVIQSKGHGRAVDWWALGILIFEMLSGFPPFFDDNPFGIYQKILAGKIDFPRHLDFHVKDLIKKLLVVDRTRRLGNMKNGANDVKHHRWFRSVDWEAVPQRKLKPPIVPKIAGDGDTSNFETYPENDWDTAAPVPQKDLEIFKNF", "note": "Compare with care: the assays were run in different laboratories."}
{"SMILES": "C[C@@]1(Cc2ccc(C#N)cc2)C(=O)N(c2cc(Cl)cc(Cl)c2)c2ncc(C(=O)NC3(c4nc(C5CCC5)no4)CC3)n21", "effect on": "cell-free assay", "method": "competition with immobilised ligand", "concentration": "1 µM", "measurement": "remaining binding", "value": "100%"}
{"SMILES": "CC(C)(O)[C@H]1CC[C@H](Nc2ccc3ncc(-c4cccc(C(F)(F)F)c4)n3n2)CC1", "effect on": "enzyme activity", "action": "inhibitor", "concentration": "1 µM", "measurement": "remaining activity", "value": "103%"}
{"SMILES": "CCN(CC)CCNC(=O)c1c(C)[nH]c(/C=C2\\C(=O)Nc3ccc(F)cc32)c1C", "effect on": "enzyme activity", "action": "inhibitor", "concentration": "10 µM", "measurement": "inhibition", "value": "15%"}
{"SMILES": "CCS(=O)(=O)c1cc2cc(C[C@@](O)(CC(C)(C)c3ccc(F)cc3C(N)=O)C(F)(F)F)[nH]c2cn1", "effect on": "cell-free assay", "method": "competition with immobilised ligand", "concentration": "1 µM", "measurement": "remaining binding", "value": "77%"}
{"SMILES": "N#CCCc1ccc2c(c1)-c1[nH]c3ccc([N+](=O)[O-])cc3c1CC(=O)N2", "effect on": "cell-free assay", "concentration": "0.5 µM", "measurement": "remaining signal", "value": "78.4%"}
{"SMILES": "Cn1cnc(Br)c1C1=CN(c2ncnc3[nH]cnc23)CCS1", "effect on": "enzyme activity", "action": "inhibitor", "method": "radiometric", "concentration": "2 µM", "measurement": "inhibition", "value": "92.8%"}
{"SMILES": "CO[C@@H](C)c1c(Nc2ccc([C@@H](N(C)C(=O)C3CCS(=O)(=O)CC3)C(F)(F)F)cc2)cnc2cc(Cl)nn12", "effect on": "cell-free assay", "method": "competition with immobilised ligand", "concentration": "1 µM", "measurement": "remaining binding", "value": "84%"}
{"SMILES": "Cc1cnc(NC2CCOCC2)nc1-n1cnc(C(=O)NC(CN)c2cc(F)cc(Cl)c2)c1 (centres unmarked)", "effect on": "enzyme activity", "action": "inhibitor", "method": "radiometric", "concentration": "1 µM", "measurement": "remaining activity", "value": "24%"}
{"SMILES": "CCCOc1ccc(OC)c(F)c1C(=O)c1ccc(C(=O)N[C@@H]2CNC[C@H]2NC(=O)c2ccc3[nH]ncc3c2)cc1", "effect on": "enzyme activity", "action": "inhibitor", "concentration": "50 nM", "measurement": "remaining activity", "value": "16%"}
{"SMILES": "Cc1ccc(NC(=O)c2ccc(CN3CCN(C)CC3)cc2)cc1Nc1nc(-c2cccnc2)cs1", "effect on": "cell-free assay", "concentration": "0.5 µM", "measurement": "remaining signal", "value": "99.5%"}
{"SMILES": "Cc1ccc(Nc2nccc(N(C)c3ccc4c(C)n(C)nc4c3)n2)cc1S(N)(=O)=O", "effect on": "enzyme activity", "action": "inhibitor", "concentration": "10 µM", "measurement": "inhibition", "value": "88%"}
{"SMILES": "CC(C)(C)c1nc2c(s1)c1nc(N)ncc1c1ccc(NS(=O)(=O)c3c(F)cccc3F)c(F)c12", "effect on": "enzyme activity", "action": "inhibitor", "method": "radiometric", "concentration": "1 µM", "measurement": "remaining activity", "value": "82%"}
{"SMILES": "Nc1ncnc2occ(-c3ccc(NC(=O)Nc4cc(C(F)(F)F)ccc4F)cc3)c12", "effect on": "cell-free assay", "action": "inhibitor", "concentration": "20 µM", "measurement": "remaining signal", "value": "74%"}
{"SMILES": "O=C(Nc1cccnn1)N1CCC(=Cc2cccc(Oc3ccc(C(F)(F)F)cn3)c2)CC1", "effect on": "cell-free assay", "method": "competition with immobilised ligand", "concentration": "1 µM", "measurement": "remaining binding", "value": "87%"}
{"SMILES": "O=c1cc(-c2cccc3c2Sc2ccccc2S3)oc(N2CCOCC2)c1", "effect on": "enzyme activity", "action": "inhibitor", "concentration": "0.5 µM", "measurement": "remaining activity", "value": "113%"}
{"SMILES": "CNC(=O)c1ccc(Nc2ncc(C(F)(F)F)c(NCc3nccnc3N(C)S(C)(=O)=O)n2)cc1", "effect on": "cell-free assay", "method": "competition with immobilised ligand", "concentration": "0.1 µM", "measurement": "remaining binding", "value": "95%"}
{"SMILES": "Cc1cc(NC(=O)c2cccc3cc(-c4cccc5[nH]nc(N)c45)ccc23)ccc1F", "effect on": "enzyme activity", "action": "inhibitor", "concentration": "0.1 µM", "measurement": "activity vs control", "value": "101%"}
{"SMILES": "Cc1ccc(NC(=O)c2ccc(C)c(C(F)(F)F)c2)cc1C#Cc1nn(C2CCC(O)CC2)c2ncnc(N)c12 (centres unmarked)", "effect on": "cell-free assay", "concentration": "10 µM", "measurement": "remaining signal", "value": "105%"}
{"SMILES": "NS(=O)(=O)c1cc(NC(=O)C2(c3ccccc3Cl)CC2)ccc1Oc1cccc(Cl)c1", "effect on": "cell-free assay", "method": "competition with immobilised ligand", "concentration": "1 µM", "measurement": "remaining binding", "value": "77%"}
{"SMILES": "CC/C(=N\\NC(=O)C(C)Nc1ccccc1)c1ccc(O)c(C)c1O (centres unmarked)", "effect on": "enzyme activity", "action": "inhibitor", "concentration": "0.1 µM", "measurement": "inhibition", "value": "45.2%"}
{"SMILES": "COc1cc2ncnc(Nc3ccc(Oc4ccccc4)c(C)c3C)c2cc1OC", "effect on": "enzyme activity", "action": "inhibitor", "concentration": "1 µM", "measurement": "inhibition", "value": "-12%"}
{"SMILES": "Cc1ccc(C(=O)Nc2ccc(CN3CCN(C)CC3)c(C(F)(F)F)c2)cc1C#Cc1cnc2cccnn12", "effect on": "enzyme activity", "concentration": "23.5 nM", "measurement": "remaining activity", "value": "77%"}
{"SMILES": "C[C@H](c1cccc(C#N)c1)n1cc(Cl)cc(C(N)=O)c1=N", "effect on": "cell-free assay", "method": "competition with immobilised ligand", "concentration": "1 µM", "measurement": "remaining binding", "value": "100%"}
{"SMILES": "CNC(=O)c1cc(Oc2ccc(NC(=O)Nc3ccc(Cl)c(C(F)(F)F)c3)cc2)ccn1", "effect on": "enzyme activity", "action": "inhibitor", "concentration": "0.3 µM", "measurement": "inhibition", "value": "8%"}
{"SMILES": "O=C1NC(c2ccccn2)Sc2ccccc21 (centres unmarked)", "effect on": "cell-free assay", "method": "competition with immobilised ligand", "concentration": "1 µM", "measurement": "remaining binding", "value": "100%"}
{"SMILES": "O=C(Nc1cnn(-c2csc(C(=O)NC3COC3)c2)c1)Nc1c(F)cccc1Cl", "effect on": "enzyme activity", "action": "inhibitor", "concentration": "5 µM", "measurement": "remaining activity", "value": "91.5%"}
